Assay results of several laboratories.
Protocols differ between the studies behind these lines.
Target: Vascular endothelial growth factor receptor 3 (FLT4, Homo sapiens, UniProt P35916)

SMILES	observed	mode	technique	concentration	measurement	value
COCc1c(-c2cc3cc(C)cc(OC)c3s2)c2c(N)ncnn2c1CN1CCNC(=O)C1	cell-free assay		competition with immobilised ligand	1 µM	inhibition	93.8%
N#CC1(c2ccccn2)CCN(Cc2cc(C(=O)O)c(=O)n3ccccc23)CC1	cell-free assay		competition with immobilised ligand	1 µM	remaining binding	100%
Cn1cc(-c2cc(F)cc(N3CCn4c(cc5c4CCCC5)C3=O)c2CO)cc(Nc2ccc(N3CCN(C4COC4)CC3)cn2)c1=O	enzyme activity	inhibitor		0.1 µM	inhibition	12%
COc1cc(Nc2ncc(F)c(Nc3ccc4c(n3)NC(=O)C(C)(C)O4)n2)cc(OC)c1OC	binding			10 µM	inhibition	100%
Nc1ncc(-c2nc(N3CCOCC3)nc(N3CCOCC3)n2)c(C(F)F)n1	cell-free assay		competition with immobilised ligand	10 µM	remaining binding	77%
O=c1[nH]c2ccccc2n1C1CCN(Cc2ccc(-c3[nH]c4cc5ncnc5cc4nc3-c3ccccc3)cc2)CC1	cell-free assay			0.5 µM	remaining signal	98.7%
COc1ncccc1-c1cnn2ccc(N3CCN(C(=O)OC(C)C)CC3)nc12	binding		competition with immobilised ligand	1 µM	remaining binding	99%
Cc1nn(C)cc1-c1nc2c(N3CCN(Cc4ccc(Cl)cc4)CC3)c(Cl)cnc2[nH]1	binding		competition with immobilised ligand	1 µM	remaining binding	0%
Cn1cncc1[C@@](O)(COc1ccc(C#N)cc1-c1ccc(OC(F)(F)F)cc1)c1ccc(C#N)cc1	cell-free assay		competition with immobilised ligand	1 µM	remaining binding	90%
Cn1cc(-c2cccc(N3CCc4c(sc5c4CC(C)(C)C5)C3=O)c2CO)cc(Nc2ccncn2)c1=O	enzyme activity	inhibitor		1 µM	inhibition	13%
CC(C)(C)c1cc(C=C(C#N)C#N)cc(Br)c1O	enzyme activity	inhibitor		0.5 µM	remaining activity	102%
